This is a sample that favours compounds with a hit; in the whole collection about 0.99% have one here.
GRK2 aptamer HTS – compounds blocking aptamer binding on GRK2 – biochemical, human GRK2, bead flow cytometry, HTS, primary screen. Beta-adrenergic receptor kinase 1 (Homo sapiens), P25098. FAM-aptamer displacement from GRK2. inhibition of aptamer binding, % at 10 µM. 0.59% of 330,000 active;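 active means inhibition of aptamer binding above 40%, roughly 3 SD of noise, on plates passing a quality check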;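 further: median bead fluorescence of bound FAM aptamer so fluorescent compounds give negative values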
Target sequence (P25098 whole entry, looked up): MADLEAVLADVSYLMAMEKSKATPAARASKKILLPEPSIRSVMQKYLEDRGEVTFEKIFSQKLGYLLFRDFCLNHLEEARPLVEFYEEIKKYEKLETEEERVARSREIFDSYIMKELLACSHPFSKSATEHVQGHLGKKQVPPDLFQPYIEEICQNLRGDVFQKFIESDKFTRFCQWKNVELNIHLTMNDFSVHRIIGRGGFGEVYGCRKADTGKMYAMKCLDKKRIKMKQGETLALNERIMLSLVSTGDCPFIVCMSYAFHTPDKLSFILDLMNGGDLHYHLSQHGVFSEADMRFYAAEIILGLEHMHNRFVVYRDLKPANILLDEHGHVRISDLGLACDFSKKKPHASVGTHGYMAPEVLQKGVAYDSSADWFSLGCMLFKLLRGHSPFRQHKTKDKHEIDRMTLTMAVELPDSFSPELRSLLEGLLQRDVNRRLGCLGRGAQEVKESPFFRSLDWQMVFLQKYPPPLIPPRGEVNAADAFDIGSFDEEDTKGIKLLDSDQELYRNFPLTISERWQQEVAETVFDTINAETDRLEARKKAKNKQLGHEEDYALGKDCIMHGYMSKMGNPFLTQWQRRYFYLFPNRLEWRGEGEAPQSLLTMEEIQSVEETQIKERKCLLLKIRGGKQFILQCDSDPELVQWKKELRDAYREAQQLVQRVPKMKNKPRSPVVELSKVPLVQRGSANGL
Insulin prom up – insulin promoter activators in MIN6 cells, imaging, high-content screening, mouse beta cells; MIN6 insulin promoter-GFP reporter; stronger effect = higher value; AID 1625, 2009; z-score at 5 µM; 0.3% of 190,000 active;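 active means z-score above 3 at 5 µM with at least 500 cells counted in the well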
DDE Tn7 FP inh – inhibitors of Tn7 peptide binding to fibrin DD(E), primary screen, biochemical, fluorescence polarization, human fibrin, Tn7 probe; Fibrinogen beta chain (Homo sapiens), P02675; FP displacement of FITC-Tn7 peptide from fibrin DD(E); 0% = median of compound wells per plate; inhibition, % at 8.3 µM; 0.13% of 370,000 active;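 active means inhibition above the mean of compounds falling within the control limits plus 3 SD of them, cut at about 14% in these data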;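 further: 0% = plate median of compound wells and 100% = 10 µM Aha-Tn7 peptide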
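Test system – human fibrin DD(E) · Times – 10 min preincubation, 3 h with tracer, room temperature · Detection – fluorescence polarization of the labelled Tn7 tracer · Measure – percent inhibition normalized to high-control wells · Benchmarks – high control wells with 10 µM unlabelled Aha-Tn7 peptide (full inhibition) · Repeats – singlicate testing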
Tn6 DDE FP – inhibitors of Tn6 peptide binding to fibrin DD(E), primary screen, biochemical, fluorescence polarization, human fibrin, Tn6 probe; Fibrin DD(E) TRITC-Tn6 fluorescence polarization displacement; Fibrinogen beta chain (Homo sapiens), P02675; inhibition, % at 8.3 µM; 0.21% of 370,000 active; AID 720509, 2013;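 active means inhibition above a per-campaign cutoff: mean of compounds within control limits plus 3 SD, cut at about 15% in these data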;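 further: 0% = median of all compound wells on the plate and 100% = blocking peptide control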
ABCG2 inh – ABCG2 efflux pump inhibitors, primary screen, multiplex with ABCB1, IgMXP3 cells, flow cytometry. 0.1% of 190,000 active. JC-1 efflux. inhibition, % at 6.6 µM;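 active means inhibition above 80%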;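 further: 0% = DMSO and 100% = nicardipine control wells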
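Test system: IgMXP3 (ABCG2) plus far-red-tagged CCRF-Adr (ABCB1) cells / Amount: 3 million cells/mL in well / Reagent: JC-1 transporter substrate / Timing: 10 min compound exposure, 25 °C / Signal: flow cytometry, 530 nm JC-1 signal / Read-out: percent efflux inhibition, scaled nicardipine 100% to DMSO 0% / Benchmarks: nicardipine as high control, DMSO as low control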
ABCB1 inh – ABCB1 efflux pump inhibitors, primary screen, cell-based, multiplex, flow cytometry, ABCG2 counter-screen; ATP-dependent translocase ABCB1 (Homo sapiens), P08183; CCRF-Adr cells, JC-1 efflux; inhibition, % at 6.6 µM; 0.067% of 190,000 active; in the data active means inhibition above about 40%;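 further: 0% = vehicle and 100% = reference inhibitor; higher value means more JC-1 retained so stronger ABCB1 efflux block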
Starred values were filed as active, the others as inactive.

What do the screens show for `O=C(COC(=O)Cc1ccc(Cl)cc1)Nc1ccc(OC(F)F)cc1`?
GRK2 aptamer HTS: 44*; DDE Tn7 FP inh: 10; Tn6 DDE FP: 0; ABCG2 inh: -2; ABCB1 inh: 0

Results for COc1ccc(-n2c(=O)[nH]cc(C(=O)Nc3ccc4c(c3)OCCO4)c2=O)cc1OC ?
GRK2 aptamer HTS: 0; DDE Tn7 FP inh: -2; Tn6 DDE FP: 2

How did Cc1ccc(Nc2nc3c([nH]2)c(=O)n(C)c(=O)n3C)cc1 do in these assays?
GRK2 aptamer HTS: 4; Insulin prom up: 3.3*; DDE Tn7 FP inh: -4; Tn6 DDE FP: -2; ABCG2 inh: 0; ABCB1 inh: 0

How did Nc1[nH]c(C(=O)c2ccccc2)c(-c2ccc(Br)cc2)c1C(=O)c1ccccc1 do in these assays?
DDE Tn7 FP inh: -10; Tn6 DDE FP: 1

How did CC(=O)Nc1nc(-c2ccc(Br)s2)cs1 do in these assays?
GRK2 aptamer HTS: 0; Insulin prom up: 5*; DDE Tn7 FP inh: 7; Tn6 DDE FP: 6; ABCG2 inh: 2; ABCB1 inh: 0

What do the screens show for `CC1CN(C(=O)CCn2c(=O)oc3ccccc32)CC(C)O1` (centres undefined)?
GRK2 aptamer HTS: 0; Insulin prom up: 8*; DDE Tn7 FP inh: 9; Tn6 DDE FP: -7; ABCG2 inh: 1; ABCB1 inh: 0

Results for CCN1/C(=C\C=C(C(C)=O)C(C)=O)Sc2ccccc21 ?
GRK2 aptamer HTS: 1; Insulin prom up: 7.7*; DDE Tn7 FP inh: -34; Tn6 DDE FP: -1; ABCG2 inh: 26; ABCB1 inh: -4

How did Cc1cc(/C=C\c2ccc3cc(N(C)C)ccc3[n+]2C)c(C)n1-c1ccccc1 do in these assays?
GRK2 aptamer HTS: 71*

Results for Cc1cccc(NC(=O)CCSc2ccccc2)c1C ?
GRK2 aptamer HTS: 2; Insulin prom up: 0.74; DDE Tn7 FP inh: 1; Tn6 DDE FP: 2; ABCG2 inh: 5; ABCB1 inh: 0

How did O=C1OC(c2ccc3c(c2)OCO3)=N/C1=C\c1ccc(C(=O)O)cc1 do in these assays?
GRK2 aptamer HTS: 53*; DDE Tn7 FP inh: 4; Tn6 DDE FP: -8

What do the screens show for `COC(=O)[C@H]1C[C@@]2(N3CCCCC3)c3ccccc3N[C@H]2N1S(=O)(=O)c1ccc(C)cc1`?
DDE Tn7 FP inh: 6; Tn6 DDE FP: 1

What do the screens show for `C=CCN1C(=O)[C@@H](CC(=O)N2CCOCC2)[C@]2(C(=O)OC)CCCCC=C12`?
DDE Tn7 FP inh: -3; Tn6 DDE FP: -6

What do the screens show for `CCCN(CCC)C(=O)C[n+]1cccc(/C=N/O)c1`?
GRK2 aptamer HTS: 49*; Insulin prom up: 0.12; DDE Tn7 FP inh: 1; Tn6 DDE FP: 2; ABCG2 inh: -3; ABCB1 inh: 0

How did COc1ccc(CN(CC2CCC(C(=O)O)CC2)C(=S)Nc2cccc(C)c2)cc1 (centres undefined) do in these assays?
GRK2 aptamer HTS: 5; Insulin prom up: 3.6*; DDE Tn7 FP inh: -4; Tn6 DDE FP: -5; ABCG2 inh: 3; ABCB1 inh: 1

Results for COC(=O)c1cn(-c2ccc3c(c2)[C@]2(CC(=O)N(C)C2c2ccccc2)C(=O)N3CC(C)C)nn1 (some centres undefined) ?
DDE Tn7 FP inh: 1; Tn6 DDE FP: -2

Results for COc1cc2oc3ccccc3c(=O)c2cc1OC ?
GRK2 aptamer HTS: 86*

How did COc1ccc(C(=O)/C=C(\C)Nc2ccc(NC(C)=O)cc2)cc1 do in these assays?
GRK2 aptamer HTS: 0; Insulin prom up: 0.12; DDE Tn7 FP inh: -2; Tn6 DDE FP: 0; ABCG2 inh: -2; ABCB1 inh: -1

How did O=c1c2ccccc2c(=O)n(-c2ccccc2)n1CCCCBr do in these assays?
GRK2 aptamer HTS: 1; DDE Tn7 FP inh: 4; Tn6 DDE FP: 9

What do the screens show for `CCOC(=O)C1CCCN(C(=O)c2cc(OC)ccc2Br)CC1` (centres undefined)?
DDE Tn7 FP inh: -5; Tn6 DDE FP: -1

What do the screens show for `CC(C)NC(=O)NC(=O)COC(=O)c1cccc(S(=O)(=O)N2CCCCC2)c1`?
GRK2 aptamer HTS: 7; Insulin prom up: 4.6*; DDE Tn7 FP inh: -4; Tn6 DDE FP: 7; ABCG2 inh: 2; ABCB1 inh: 1

What do the screens show for `COc1ccccc1CNC(=O)NC1CCN(CC(=O)Nc2ccc3c(c2)OCCO3)CC1`?
DDE Tn7 FP inh: -2; Tn6 DDE FP: 1

What do the screens show for `CCC1=NNc2cccc3c(OC)ccc1c23`?
GRK2 aptamer HTS: 81*; Insulin prom up: 1.1; ABCG2 inh: -1; ABCB1 inh: 0

How did O=C(Nc1cc(C(F)(F)F)ccc1N1CCOCC1)c1cccs1 do in these assays?
GRK2 aptamer HTS: 0; Insulin prom up: 0.31; DDE Tn7 FP inh: -5; Tn6 DDE FP: 2; ABCG2 inh: 2; ABCB1 inh: 0

What do the screens show for `COCCN1C(=O)/C(=C/c2ccc(N3CCCC3)cc2C)SC1=S`?
GRK2 aptamer HTS: 0; DDE Tn7 FP inh: 0; Tn6 DDE FP: -7; ABCG2 inh: 91*; ABCB1 inh: 67*

How did CC(=O)N1c2ccc(S(=O)(=O)N3CCC(C(=O)Nc4cccc(Cl)c4)CC3)cc2CC1C (centres undefined) do in these assays?
GRK2 aptamer HTS: 85*; DDE Tn7 FP inh: -5; Tn6 DDE FP: -2

How did CC(COc1ccc(F)cc1)CN1CCC(C(O)(c2ccccc2)c2ccccc2)CC1 (centres undefined) do in these assays?
DDE Tn7 FP inh: 2; Tn6 DDE FP: -3

Results for CCCCCC#CCC#CCC#CCC#CCCCC(=O)O ?
GRK2 aptamer HTS: 50*; ABCG2 inh: 0; ABCB1 inh: -1

Screens (PubChem)
